# Assays:
# [1] = biological target: Adenosine kinase (Homo sapiens, UniProt P55263); experiment: Inhibitory concentration against human recombinant adenosine kinase using [14C]AMP as radioligand
# [2] = test system: Rattus norvegicus; experiment: Percent inhibition of the licking and biting behavior in response to formalin injection at a dose of 20 mg/Kg when given orally in rat by formalin paw assay; (n=6); type: functional; conditions: po
# In short: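 Rats got 20 mg/kg orally in PEG 400 vehicle 2 h before intraplantar formalin, n = 6. Activity is expressed as % inhibition of licking and biting behaviour.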
# [3] = Plasma clearance at a dose of 3 mg/Kg in dog when given orally; type: ADME, organism-based, Canis lupus familiaris; conditions: po
# In short: (§1)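 Rats and dogs, n = 3 per group. Oral dosing at 3 mg/kg as a suspension in 0.1% methylcellulose; intravenous dosing at 1 mg/kg as a solution in 75% PEG 400/25% saline. Plasma sampled at 0.25, 0.5, 1, 2, 4, 8 and 24 h and drug levels measured by HPLC. […] Parameters reported as mean ± S.D.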
# [4] = Bioavailability at a dose of 3 mg/Kg in dog when given orally; type: ADME, organism-based, Canis lupus familiaris; conditions: in vivo, po; in short: as §1
# [5] = Bioavailability at a dose of 3 mg/Kg in rat when given orally; type: ADME, organism-based; conditions: in vivo, po; in short: as §1
# [6] = Plasma clearance at a dose of 1 mg/kg in dog when given i.v.; type: ADME, organism-based, Canis lupus familiaris; set-up: dose 1 mg/kg, route intravenous; conditions: iv; in short: as §1
# [7] = Plasma clearance at a dose of 1 mg/Kg in rat when given i.v.; type: ADME, organism-based; conditions: iv; in short: as §1
# [8] = Time required to be halved at a dose of 1 mg/kg in dog when given i.v.; type: ADME, organism-based, Canis lupus familiaris; set-up: dose 1 mg/kg, route intravenous; conditions: in vivo, iv; in short: as §1
# [9] = Time required to be halved at a dose of 1 mg/Kg in rat when given i.v.; type: ADME, organism-based; conditions: in vivo, iv; in short: as §1
# [10] = Time required to be halved at a dose of 3 mg/Kg in dog when given orally; type: ADME, organism-based, Canis lupus familiaris; conditions: in vivo, po; in short: as §1
# [11] = Time required to be halved at a dose of 3 mg/Kg in rat when given orally; type: ADME, organism-based; conditions: in vivo, po; in short: as §1
# [12] = Plasma clearance at a dose of 3 mg/Kg in rat when given orally; type: ADME, organism-based; conditions: po; in short: as §1
# [13] = Distributed volume at a dose of 1 mg/kg in dog when given i.v.; type: ADME, organism-based, Canis lupus familiaris; set-up: dose 1 mg/kg, route intravenous; conditions: in vivo, iv; in short: as §1
# [14] = Distributed volume at a dose of 1 mg/Kg in rat when given i.v.; type: ADME, organism-based; conditions: in vivo, iv; in short: as §1
# [15] = Distributed volume at a dose of 3 mg/Kg in dog when given orally; type: ADME, organism-based, Canis lupus familiaris; conditions: in vivo, po; in short: as §1
# [16] = Distributed volume at a dose of 3 mg/Kg in rat when given orally; type: ADME, organism-based; conditions: in vivo, po; in short: as §1
# [17] = Area under the plot of plasma concentration at a dose of 1 mg/kg in dog when given i.v.; type: ADME, organism-based, Canis lupus familiaris; set-up: dose 1 mg/kg, route intravenous; conditions: iv, read-out: AUC 0-24h; in short: as §1
# [18] = Area under the plot of plasma concentration at a dose of 1 mg/Kg in rat when given i.v.; type: ADME; conditions: iv; in short: as §1
# [19] = Area under the plot of plasma concentration at a dose of 3 mg/Kg in dog when given orally; type: ADME, Canis lupus familiaris; conditions: po, read-out: AUC 0-24h; in short: as §1
# [20] = Area under the plot of plasma concentration at a dose of 3 mg/Kg in rat when given orally; type: ADME; conditions: po; in short: as §1
# [21] = Maximum time to achieve plasma concentration at a dose of 3 mg/Kg in dog when given orally; type: ADME, organism-based, Canis lupus familiaris; conditions: po; in short: as §1
# [22] = Maximum time to achieve plasma concentration at a dose of 3 mg/Kg in rat when given orally; type: ADME, organism-based; conditions: po; in short: as §1
# [23] = test system: Rattus norvegicus; experiment: Effective dose for the […] effect measured after 2 hr when given orally in rat by rotarod assay.; type: functional; conditions: po
# In short: (§2)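 Fasted male SD rats (90–110 g) were dosed orally at 10–300 mg/kg in 0.1% MC. They were first trained to walk on a rotarod at 5 rpm for 150 s. Walking time, as a measure of sedation and ataxia, was recorded at 0, 0.5, 1, 2 and 5 h after dosing, with a 150 s cutoff.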
# [24] = test system: Rattus norvegicus; experiment: Effective dose for the […] effect measured after 5 h when given orally in rat by rotarod assay.; type: functional; conditions: po; in short: as §2
# [25] = test system: Rattus norvegicus; experiment: Effective dose for the analgesic effect measured at 3 hr after administration when given orally by hot plate assay; (n=6); type: functional; conditions: po
# In short: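 Fasted male SD rats (150–200 g) were gavaged with vehicle or graded doses. Hind-paw lick latency on a 50 °C hot plate (60 s max) was measured before dosing and at 0.5–4 h after.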
# [26] = test system: Rattus norvegicus; experiment: Effective dose of the licking and biting behavior in response to formalin injection at a dose of 20 mg/Kg when given orally in rat by formalin paw assay; (n=6); type: functional; conditions: po
# [27] = Maximum plasma concentration at a dose of 1 mg/kg in dog when given i.v.; type: ADME, organism-based, Canis lupus familiaris; set-up: dose 1 mg/kg, route intravenous; conditions: iv; in short: as §1
# [28] = Maximum plasma concentration at a dose of 1 mg/Kg in rat when given i.v.; type: ADME, organism-based; set-up: dose 1 mg/Kg, route intravenous; conditions: iv; in short: as §1
# [29] = Maximum plasma concentration at a dose of 3 mg/Kg in dog when given orally; type: ADME, organism-based, Canis lupus familiaris; set-up: dose 3 mg/Kg, route oral; conditions: po; in short: as §1
# [30] = Maximum plasma concentration at a dose of 3 mg/Kg in rat when given orally; type: ADME, organism-based; set-up: dose 3 mg/Kg, route oral; conditions: po; in short: as §1
# [31] = test system: Monkey; experiment: Effective dose for the analgesic effect measured after bradykinin injection when given orally by marmoset monkey bradykinin-induced licking; (n=6); type: functional; conditions: po
# In short: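 Six male marmosets (Callithrix jacchus, 250–340 g) got 0.3, 3, 10 or 30 mg/kg po, or 0.1% MC vehicle. At 60 min, 100 μL of 1 mM bradykinin in saline was injected intraplantar, alternating feet. Pain behaviour was scored 0–3 every 15 s for 15 min from video. Sessions were 2 weeks apart.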
# [32] = test system: Rattus norvegicus; experiment: Effective dose for the analgesic effect measured after carrageenan injection when given orally by carrageenan-induced mechanical hyperalgesia test; type: functional; conditions: po
# In short: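 Fasted male SD rats (100–120 g) were dosed orally with 1, 3 or 10 mg/kg in 0.1% MC 1 h before intraplantar carrageenan (1%, 100 μL/paw). Mechanical hyperalgesia was read by Randall-Selitto analgesimeter at 3, 4 and 5 h after carrageenan.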
# [33] = test system: Rattus norvegicus; experiment: Percent inhibition of the analgesic effect measured after carrageenan injection at a dose of 20 mg/Kg therapeutic when given orally by carrageenan-induced thermal hyperalgesia test; type: functional
# In short: (§3)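 Fasted male SD rats (160–180 g) were injected in the right hind plantar paw with lambda carrageenan (2 mg in 100 μL). They were gavaged with 20 mg/kg or vehicle (PEG400/0.2% Tween/5% propylene glycol), either 0.5 h before (prophylactic) or 2 h after (therapeutic) carrageenan. Hargreaves heat withdrawal was measured in the inflamed and control paws at 3.5–4.5 h.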
# [34] = test system: Rattus norvegicus; experiment: Percent inhibition of the analgesic effect measured after carrageenan injection at a dose of 20 mg/Kg prophylactic when given orally by carrageenan-induced thermal hyperalgesia test; type: functional; in short: as §3
# Sequence of Adenosine kinase (P55263 whole entry): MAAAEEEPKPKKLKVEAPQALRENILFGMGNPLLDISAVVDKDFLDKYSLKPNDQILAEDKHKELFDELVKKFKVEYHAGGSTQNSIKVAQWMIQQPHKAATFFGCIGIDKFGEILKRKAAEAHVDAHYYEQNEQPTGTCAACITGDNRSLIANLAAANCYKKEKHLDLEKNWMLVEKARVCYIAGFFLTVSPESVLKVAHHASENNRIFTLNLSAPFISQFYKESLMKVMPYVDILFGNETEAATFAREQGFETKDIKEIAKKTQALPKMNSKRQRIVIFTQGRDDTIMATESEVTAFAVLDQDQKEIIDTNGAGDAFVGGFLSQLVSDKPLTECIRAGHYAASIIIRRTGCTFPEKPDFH
smiles,measurement,setting,value
O[C@@H]1[C@H](O)CO[C@H]1n1cc(-c2ccccc2)c2c(Nc3ccccc3)ncnc21,IC50,[1],4 nM
same,inhibition in vivo at 20 mg/kg,[2],78%
CCOc1cccc(Nc2ncnc3c2c(-c2ccccc2)cn3[C@@H]2OC[C@@H](O)[C@H]2O)c1,IC50,[1],2 nM
same,inhibition in vivo at 20 mg/kg,[2],76%
CCOc1ccc(-c2cn([C@@H]3OC[C@@H](O)[C@H]3O)c3ncnc(Nc4ccc(C#N)cc4)c23)cc1,IC50,[1],2 nM
same,inhibition in vivo at 20 mg/kg,[2],84%
Nc1ncnc2c1c(I)cn2[C@@H]1OC[C@@H](O)[C@H]1O,IC50,[1],6 nM
O[C@H]1[C@H](n2cc(-c3ccccc3)c3c(Nc4ccc(F)cc4)ncnc32)OC2(CC2)[C@H]1O,IC50,[1],0.3 nM
Cc1ccccc1-c1cn([C@@H]2OC[C@@H](O)[C@H]2O)c2ncnc(Nc3ccc4c(c3)OCCO4)c12,IC50,[1],1 nM
same,inhibition in vivo at 20 mg/kg,[2],99%
CCOc1ccc(Nc2ncnc3c2c(-c2ccccc2)cn3[C@@H]2OC[C@@H](O)[C@H]2O)cc1,IC50,[1],3 nM
same,inhibition in vivo at 20 mg/kg,[2],41%
O[C@@H]1[C@H](O)CO[C@H]1n1cc(-c2ccccc2)c2c(Nc3ccc4c(c3)OCCO4)ncnc21,IC50,[1],4 nM
same,inhibition in vivo at 20 mg/kg,[2],80%
N#Cc1ccc(Nc2ncnc3c2c(-c2ccc(Cl)cc2)cn3[C@@H]2OC[C@@H](O)[C@H]2O)cc1,IC50,[1],7 nM
same,inhibition in vivo at 20 mg/kg,[2],75%
O[C@@H]1[C@H](O)CO[C@H]1n1cc(-c2ccccc2)c2c(Nc3ccc(F)cc3)ncnc21,IC50,[1],6 nM
same,CL/F,[3],6.67 mL/min/kg
same,bioavailability,[4],60%
same,bioavailability,[5],61.2%
same,clearance,[6],6.67 mL/min/kg
same,clearance,[7],21.7 mL/min/kg
same,half-life,[8],3.9 h
same,half-life,[9],3.2 h
same,half-life,[10],4 h
same,half-life,[11],3 h
same,CL/F,[12],25 mL/min/kg
same,Vd,[13],2 L/kg
same,Vd,[14],6.9 L/kg
same,Vd,[15],2.2 L/kg
same,Vd,[16],6.2 L/kg
same,AUC,[17],2970 ng·h/mL
same,AUC0-8h,[18],785 ng·h/mL
same,AUC,[19],5340 ng·h/mL
same,AUC0-8h,[20],1440 ng·h/mL
same,Tmax,[21],1.6 h
same,Tmax,[22],3.5 h
same,ED50,[23],21.7 mg/kg
same,ED50,[24],11.9 mg/kg
same,ED50,[25],16 mg/kg
same,inhibition in vivo at 20 mg/kg,[2],76%
same,ED50,[26],3.6 mg/kg
same,Cmax,[27],585 ng/mL
same,Cmax,[28],523 ng/mL
same,Cmax,[29],628 ng/mL
same,Cmax,[30],135 ng/mL
same,ED50,[31],3.8 mg/kg
same,ED50,[32],2.4 mg/kg
same,Inhibition,[33],99%
same,Inhibition,[34],151%
Nc1ncnc2c1c(I)cn2[C@@H]1OC2(CC2)[C@@H](O)[C@H]1O,IC50,[1],600 nM
CC1(C)O[C@@H](n2cc(-c3ccccc3)c3c(Nc4ccccc4)ncnc32)[C@H](O)[C@@H]1O,IC50,[1],4000 nM
C[C@H]1O[C@@H](n2cc(-c3ccccc3)c3c(Nc4ccc(F)cc4)ncnc32)[C@H](O)[C@@H]1O,inhibition in vivo at 20 mg/kg,[2],59%
CCOc1ccc(-c2cn([C@@H]3OC[C@@H](O)[C@H]3O)c3ncnc(Nc4ccccc4OC)c23)cc1,IC50,[1],5.3 nM
same,inhibition in vivo at 20 mg/kg,[2],16%
O[C@@H]1[C@H](O)CO[C@H]1n1cc(-c2ccccc2)c2c(Nc3ccc(Br)cc3)ncnc21,IC50,[1],5 nM
same,inhibition in vivo at 20 mg/kg,[2],33%
Nc1cccc(-c2cn([C@@H]3OC[C@@H](O)[C@H]3O)c3ncnc(Nc4ccc(F)cc4)c23)c1,IC50,[1],10 nM
same,inhibition in vivo at 20 mg/kg,[2],31%

# From ChEMBL document CHEMBL1141114, “Adenosine kinase inhibitors. 5. Synthesis, enzyme inhibition, and analgesic activity of diaryl-erythro-furanosyltubercidin analogues” (J Med Chem, 2005)
